As usually defined, the IC50 is the point on the concentration scale where inhibition reaches its midpoint. For orientation: inhibition means the share of the control response that was lost under treatment. What is called EC50 is the concentration at which the effect is half-maximal. One may read the mortality as the percentage killed. In general, Ki refers to a measure of affinity in units of concentration, obtained from inhibition or displacement. Low readings indicate a stronger hold on the target, high ones a looser hold on the target.

Active and inactive are the calls of the source. The rule behind the calls is not given here. Some results are limits rather than exact numbers.

In data set [1] the target is T1, Arginase (Leishmania amazonensis, UniProt O96394). Nature of the data set: Inhibition of recombinant Leishmania amazonensis arginase expressed in Escherichia coli using L-arginine as substrate. The method, boiled down:
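Recombinant E. coli-expressed LaARG was run with L-arginine at 25, 50 and 100 mM separately. Inhibitor was 200 to 0.05 µM by 4-fold serial dilution, in triplicate in two independent experiments. IC50 came from nonlinear sigmoidal regression of log dose versus enzyme activity; reported IC50 values are at 50 mM substrate.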

In data set [2] the test system is Peritoneal macrophage. Nature of the data set: (§1) Cytotoxicity against Swiss mouse peritoneal macrophages assessed as reduction in cell viability incubated for 48 hrs by MTT assay. Format: cell-based. Conditions: peritoneal macrophage, 48 h. In a few lines: (§2)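 Peritoneal cells harvested in RPMI 96 h after 3% thioglycolate (1 mL) in male Swiss mice (18-20 g). Plated at 10^5 cells/well in RPMI 1640 with 10% FBS and 2 mM glutamine. After 24 h, exposed to compound up to 200 µM, 48 h, 37 °C, 5% CO2. MTT 0.45 mg/mL added for 4 h, OD at 570. LC50 derived; at least 2 runs in triplicate.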

Data set [3] addresses Arginase (Leishmania amazonensis) (UniProt O96394). Briefly: Inhibition of recombinant Leishmania amazonensis arginase expressed in Escherichia coli at 100 uM using L-arginine as substrate relative to control. The method, boiled down:
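Recombinant LaARG was expressed in E. coli. Single-point screen: 100 µM compound with 50 mM L-arginine in 50 mM CHES, pH 9.5. DMSO stocks (70 mM) were diluted to 1 mM in deionized water before assay. Run in triplicate in two independent experiments.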

Data set [4] concerns Leishmania amazonensis. Briefly: Antileishmanial activity against Leishmania amazonensis LTB0016 amastigotes assessed as induction of parasite morality incubated for 48 hrs by Alamar blue dye based assay relative to control. The format is functional, organism-based. To be noted: LTB0016, 48 h. In a few lines:
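Free amastigotes (LTB0016) were purified by mechanical dissociation in RPMI from paw skin lesions of male Swiss Webster mice 30 days after s.c. infection with 10^6 amastigotes. Parasites at 10^6/well were exposed to compounds up to 30 µM for 48 h at 32 °C in 5% CO2. AlamarBlue (10%) was then added for 24 h at 32 °C and OD read at 570-600 nm. Final DMSO was ≤0.6%.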
In general terms: Resazurin is reduced to fluorescent resorufin, in cell work by metabolically active cells.

A short description of data set [5]: as §1. Format: cell-based, Peritoneal macrophage. Conditions: Swiss, peritoneal macrophages, read-out: LC50. In a few lines:
as §2

The target in data set [6] is Arginase (Leishmania amazonensis) (UniProt O96394). Briefly: Uncompetitive inhibition of recombinant Leishmania amazonensis arginase expressed in Escherichia coli assessed as dissociation constant for ternary complex enzyme-substrate-inhibitor using L-arginine as substrate by Dixon or Cornish-Bowden plot analysis. In a few lines:
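Kinetics on recombinant LaARG used L-arginine at 25, 50 and 100 mM, each with three inhibitor concentrations. Points are the mean of three independent experiments run in duplicate. Mechanism came from linear-regression Dixon and Cornish-Bowden plots. Kis (ESI complex dissociation constant) was taken from the intersection of lines on the Cornish-Bowden plot.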

Data set [7] relates to Leishmania amazonensis. Nature of the data set: Antileishmanial activity against Leishmania amazonensis LTB0016 amastigotes assessed as induction of parasite morality at 30 uM incubated for 48 hrs by Alamar blue dye based assay relative to control. Format: functional. To be noted: LTB0016, 48 h. In a few lines:
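Amastigotes purified by mechanical dissociation in RPMI from paw skin lesions of male Swiss Webster mice 30 days after subcutaneous infection with 10^6 amastigotes. Parasites at 10^6/well exposed 48 h at 32 °C, 5% CO2, with compound up to 30 µM (DMSO ≤0.6% final). Then 24 h with 10% AlamarBlue, OD read at 570-600 nm; pentamidine as reference.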

Data set [8] has as its target T1, Arginase. Briefly: Non-competitive inhibition of Leishmania amazonensis arginase using L-arginine as substrate incubated for 15 mins.
Data set [9] deals with Arginase (Leishmania amazonensis) (UniProt O96394). Nature of the data set: Competitive inhibition of recombinant Leishmania amazonensis arginase expressed in Escherichia coli using 25 to 100 mM L-arginine levels.

As to `Cc1ccc(-n2ncc3c(NNC(N)=S)ncnc32)cc1`, the IC50 in data set [1] was over 100 µM. For the same molecule, in [2], the LC50 entry is listed as “Nd(Insoluble)”. In addition, the inhibition in data set [3] is 42.2%.
In the case of `N=C(N)c1ccc(OCCCCCOc2ccc(C(=N)N)cc2)cc1` [PENTAMIDINE], the EC50 in data set [4] came to 0.8 µM. Further, in data set [5], the CC50 at 48 h came out at 17.2 µM.
On to `Cc1cc(NNC(N)=S)n2nc(C(F)(F)F)nc2n1`, for which the K in data set [6] is 17 µM. For the same molecule, in [1], the IC50 worked out at 16.5 µM. In addition, the CC50 at 48 h in data set [5] was over 200 µM. For the same molecule, the mortality at 30 µM in data set [7] is 20 to 30%. In data set [8], this molecule had an IC50 of 16.5 µM and an inhibition constant Ki of 17 µM. Besides, the inhibition in data set [3] worked out at 81%.
Turning to `N#Cc1ccc(-n2ncc3c(NNC(N)=S)ncnc32)cc1`, the half-inhibitory concentration (IC50) in [1] came out at 100 µM. Further, in data set [2], the LC50 entry is recorded as “Nd(Insoluble)”. The inhibition in [3] is 59.8%.
As for `NC(=S)NNc1ncnc2c1cnn2-c1ccccc1`, the K in data set [6] came out at 8.5 µM. The IC50 in [1] came to 12 µM. In addition, the CC50 at 48 h in [5] was over 200 µM. Further, in [7], the mortality at 30 µM fell in the range of 20 to 30%. In addition, the inhibition result in data set [9] is “inactive”. For the same molecule, in data set [3], the inhibition is 74.3%.
`NC(=S)NNc1ncnc2c1cnn2-c1ccc(Cl)cc1`: the half-maximal inhibitory concentration (IC50) in [1] was over 100 µM. The CC50 at 48 h in [5] is over 200 µM. In addition, the mortality at 30 µM in [7] lay in the range of 20 to 30%. Moreover, the inhibition in data set [3] was determined as 46%.
Consider `NC(=S)NNc1ncnc2c1cnn2-c1ccc(C(F)(F)F)cc1`, for which the K in data set [6] was 29 µM. For the same molecule, the half-maximal inhibitory concentration (IC50) in data set [1] was found to be 47 µM. Further, the CC50 at 48 h in data set [5] was over 200 µM. In data set [7], the mortality at 30 µM was 20 to 30%. Also, in data set [9], the inhibition result is “inactive”. Besides, in [3], the inhibition is 73.8%.
For the molecule `NC(=S)NNc1ncnc2c1cnn2-c1ccc(F)cc1`, the concentration for half-maximal inhibition (IC50) in data set [1] was over 100 µM. For the same molecule, in data set [5], the CC50 at 48 h was over 200 µM. Further, in data set [7], the mortality at 30 µM was in the range of 20 to 30%. The inhibition in data set [3] was 36.4%.

(Values after ChEMBL document CHEMBL4340573, “New pyrazolopyrimidine derivatives as Leishmania amazonensis arginase inhibitors” (Bioorg Med Chem, 2019).)
